According to ChEMBL document CHEMBL5244249, “Discovery of tofacitinib derivatives as orally active antitumor agents based on the scaffold hybridization strategy” (Eur J Med Chem, 2020):
Activity calls are given as the source filed them. The calls are words filed in the database; no cut-off is given here.

Key:
MGC-803 [1] = assay: Antiproliferative activity against human MGC-803 cells assessed as inhibition of cell growth incubated for 72 hrs by MTT assay; assay type: functional, cell-based; conditions: MGC-803, 72 h
Procedure, shortened: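 Antiproliferative screen in gastric cancer lines MGC-803, HGC-27 and BGC-823 by MTT assay; IC50 reported as mean ± SD.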

MGC-803 [2] = assay: Inhibition of colony formation in human MGC-803 cells at 2 uM incubated for 9 days by crystal violet staining based analysis relative to control; assay type: functional; conditions: MGC-803, 216 h, time 9 day
Procedure, shortened: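 Clonogenic assay: MGC-803 cells grown 9 days with 0, 1, 2 or 3 μM; colonies counted and inhibition rate calculated against untreated control; mean ± SD of three independent experiments.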

MGC-803 [3] = assay: Induction of apoptosis in human MGC-803 cells assessed as cell debris at 5 to 10 uM incubated for 24 hrs by Hoechst 33342 staining based fluorescence microscopic analysis; assay type: functional; conditions: dose 5-10 µM
Procedure, shortened: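 MGC-803 cells exposed to 0, 5, 7.5 or 10 μM; cell morphology imaged and nuclear morphology examined by staining. Mean ± SD, three independent experiments.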

MGC-803 [4] = assay: Induction of apoptosis in human MGC-803 cells assessed as nuclear condensation at 5 to 10 uM incubated for 24 hrs by Hoechst 33342 staining based fluorescence microscopic analysis; assay type: functional, cell-based; conditions: dose 5-10 µM
Procedure, shortened: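 MGC-803 cells treated at 0, 5, 7.5 and 10 μM; cell morphology and nuclear morphology (fragmentation, condensation) examined by staining and imaging; three independent experiments, mean ± SD.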

MGC-803 [5] = assay: Induction of apoptosis in human MGC-803 cells assessed as viable cells at 5 uM incubated for 24 hrs by Annexin V-FITC/PI staining based flow cytometric analysis (reference value: 90.3 %); assay type: functional; conditions: read-out: Activity
MGC-803 [6] = assay: Induction of apoptosis in human MGC-803 cells assessed as necrotic cells at 5 uM incubated for 24 hrs by Annexin V-FITC/PI staining based flow cytometric analysis (reference value: 2.0 %); assay type: functional
MGC-803 [7] = assay: Induction of apoptosis in human MGC-803 cells assessed as viable cells at 7.5 uM incubated for 24 hrs by Annexin V-FITC/PI staining based flow cytometric analysis (reference value: 90.3 %); assay type: functional; conditions: read-out: Activity
MGC-803 [8] = assay: Induction of apoptosis in human MGC-803 cells assessed as early apoptotic cells at 7.5 uM incubated for 24 hrs by Annexin V-FITC/PI staining based flow cytometric analysis (reference value: 3.9 %); assay type: functional
MGC-803 [9] = assay: Induction of apoptosis in human MGC-803 cells assessed as necrotic cells at 7.5 uM incubated for 24 hrs by Annexin V-FITC/PI staining based flow cytometric analysis (reference value: 2.0 %); assay type: functional
MGC-803 [10] = assay: Induction of apoptosis in human MGC-803 cells assessed as early apoptotic cells at 7.5 uM incubated for 48 hrs by Annexin V-FITC/PI staining based flow cytometric analysis (reference value: 2.5 %); assay type: functional
MGC-803 [11] = assay: Induction of apoptosis in human MGC-803 cells assessed as early apoptotic cells at 10 uM incubated for 48 hrs by Annexin V-FITC/PI staining based flow cytometric analysis (reference value: 2.5 %); assay type: functional
MGC-803 [12] = assay: Cell cycle arrest in human MGC-803 cells assessed as G2/M phase cells at 7.5 uM incubated for 24 hrs by RNase/PI staining based flow cytometric analysis (reference value: 15.11%); assay type: functional
MGC-803 [13] = assay: Cell cycle arrest in human MGC-803 cells assessed as G0/G1 phase cells at 10 uM incubated for 24 hrs by RNase/PI staining based flow cytometric analysis (reference value: 54.99%); assay type: functional
MGC-803 [14] = assay: Induction of mitochondrial dysfunction in human MGC-803 cells assessed as increase in green fluorescence intensity at 5 uM incubated for 24 hrs by JC-1 staining based fluorescence microscopic analysis (reference value: 9.9%); assay type: functional
MGC-803 [15] = assay: Induction of mitochondrial dysfunction in human MGC-803 cells assessed as increase in green fluorescence intensity at 10 uM incubated for 24 hrs by JC-1 staining based fluorescence microscopic analysis (reference value: 9.9%); assay type: functional
MGC-803 [16] = assay: Induction of mitochondrial dysfunction in human MGC-803 cells assessed as upregulation of cleaved caspase-9 expression at 5 to 10 uM incubated for 24 hrs by Western blot analysis; assay type: functional, cell-based; conditions: dose 5-10 µM
Procedure, shortened: (§1)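 Western blot of caspase 9, 3, 7, PARP and γH2A.X in MGC-803 lysates after 24 h exposure to 5, 7.5 or 10 μM; band quantitation; mean ± SD from three independent experiments.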

MGC-803 [17] = assay: Induction of mitochondrial dysfunction in human MGC-803 cells assessed as upregulation of cleaved caspase-3 expression at 5 to 10 uM incubated for 24 hrs by Western blot analysis; assay type: functional, cell-based; conditions: dose 5-10 µM; procedure, shortened: as §1
MGC-803 [18] = assay: Induction of mitochondrial dysfunction in human MGC-803 cells assessed as upregulation of cleaved PARP expression at 5 to 10 uM incubated for 24 hrs by Western blot analysis; assay type: functional, cell-based; conditions: dose 5-10 µM; procedure, shortened: as §1
[19] = Activation of MAPK pathway in human MGC-803 cells assessed as change in ERK1/2 total expression at 5 to 10 uM incubated for 24 hrs by Western blot analysis; assay type: cell-based; conditions: dose 5-10 µM
[20] = Activation of MAPK pathway in human MGC-803 cells assessed as change in p38 total expression at 5 to 10 uM incubated for 24 hrs by Western blot analysis; assay type: cell-based; conditions: dose 5-10 µM
[21] = Activation of MAPK pathway in human MGC-803 cells assessed as change in phosphorylated Erk1/2 expression at 5 to 10 uM incubated for 24 hrs by Western blot analysis; assay type: cell-based; conditions: dose 5-10 µM
[22] = Activation of MAPK pathway in human MGC-803 cells assessed as change in phosphorylated Erk5 expression at 5 to 10 uM incubated for 24 hrs by Western blot analysis; assay type: cell-based; conditions: dose 5-10 µM
[23] = Activation of MAPK pathway in human MGC-803 cells assessed as increase in phosphorylated p38 expression at 5 to 10 uM incubated for 24 hrs by Western blot analysis; assay type: cell-based; conditions: filed as activator, dose 5-10 µM
[24] = Activation of MAPK pathway in human MGC-803 cells assessed as increase in phosphorylated JNK expression at 5 to 10 uM incubated for 24 hrs by Western blot analysis; assay type: cell-based; conditions: filed as activator, dose 5-10 µM
MGC-803 [25] = assay: Antiproliferative activity against human MGC-803 cells assessed as decrease in cell viability at 10 uM preincubated with SP600125 for 4 hrs followed by compound addition and measured after 24 hrs by MTT assay; assay type: functional, cell-based
Procedure, shortened: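 MGC-803 cells pre-incubated 4 h with SB203580 (4 μM) or SP600125 (20 μM), then exposed to 10 μM test compound for 24 h; viability by MTT, expressed as percent of control. Mean ± SD, three independent experiments.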

[26] = Toxicity in SCID mouse xenografted with human MGC-803 cells assessed as effect on general health at 12.5 to 25 mg/kg, IG administered for 21 days; assay type: organism-based; conditions: in vivo, po, 504 h, dose 12.5-25 mg/kg, time 21 day
Procedure, shortened: (§2)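 SCID mice bearing subcutaneous MGC-803 xenografts (right side) dosed with 12.5 or 25 mg/kg over 21 days, 0.5% CMC-Na vehicle as control; body weight and tumor size monitored periodically; major organs examined histopathologically at end; means ± SD.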

[27] = Toxicity in SCID mouse xenografted with human MGC-803 cells assessed as effect on liver at 12.5 to 25 mg/kg, IG administered for 21 days by H&E staining based histopathological analysis; assay type: organism-based; conditions: in vivo, po, 504 h, dose 12.5-25 mg/kg, time 21 day; procedure, shortened: as §2

With `Cc1cc(N2CC[C@@H](C)[C@@H](N(C)c3ncnc4[nH]ccc34)C2)n2nc(SCc3ccc(C(F)(F)F)cc3)nc2n1` the IC50 (MGC-803 [1]) was 2.68 µM, the inhibition at 2 µM (MGC-803 [2]) was 54% and the Activity (MGC-803 [3]) was “Active”. The Activity (MGC-803 [4]) was “Active”, the viability at 5 µM (MGC-803 [5]) was 81.7% and the Activity (MGC-803 [6]) was 4%. It also gave a viability at 7.5 µM (MGC-803 [7]) of 69.2%, an Activity (MGC-803 [8]) of 11.5% and an Activity (MGC-803 [9]) of 3.5%. For the same compound, the Activity (MGC-803 [10]) was 8.8%, the Activity (MGC-803 [11]) was 4.9% and the Activity (MGC-803 [12]) was 12.24%. For the same compound, the Activity (MGC-803 [13]) was 56.74%, the Activity (MGC-803 [14]) was 27.7% and the Activity (MGC-803 [15]) was 49.1%. For the same compound, the Activity (MGC-803 [16]) was “Active”, the Activity (MGC-803 [17]) was “Active” and the Activity (MGC-803 [18]) was “Active”. The Activity [19] was “inactive”, the Activity [20] was “inactive” and the Activity [21] was “inactive”. For the same compound, the Activity [22] was “inactive”, the Activity [23] was “Active” and the Activity [24] was “Active”. The Activity (MGC-803 [25]) was “inactive”, the Activity [26] was “Non-Toxic” and the Activity [27] was “Non-Toxic”.
